Among the data in ChEMBL document CHEMBL4813998, “Structural simplification of evodiamine: Discovery of novel tetrahydro-β-carboline derivatives as potent antitumor agents” (Bioorg Med Chem Lett, 2021) are inhibition, Activity and IC50 values, retold here.

Structures are written as SMILES. Active and inactive are the calls of the source. The calls are words filed in the database; no cut-off is given here.

Assay [1] addresses DNA topoisomerase 2-alpha (Homo sapiens) (UniProt P11388). Briefly: Inhibition of TOP2 (unknown origin) assessed as fractured DNA fragments using supercoiled plasmid DNA at 250 uM. Put shortly:
(§1)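 Purified Top2 was incubated with DNA and compounds at 250 μM and 100 μM. The read-out was the appearance of fractured DNA fragments, with etoposide as the positive control.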

For assay [2] the target is unchanged. Briefly: Inhibition of TOP2 (unknown origin) assessed as fractured DNA fragments using supercoiled plasmid DNA at 50 uM relative to etoposide.
Assay [3] deals with T1, DNA topoisomerase 1 (Homo sapiens) (UniProt P11387).
T1 sequence (whole entry): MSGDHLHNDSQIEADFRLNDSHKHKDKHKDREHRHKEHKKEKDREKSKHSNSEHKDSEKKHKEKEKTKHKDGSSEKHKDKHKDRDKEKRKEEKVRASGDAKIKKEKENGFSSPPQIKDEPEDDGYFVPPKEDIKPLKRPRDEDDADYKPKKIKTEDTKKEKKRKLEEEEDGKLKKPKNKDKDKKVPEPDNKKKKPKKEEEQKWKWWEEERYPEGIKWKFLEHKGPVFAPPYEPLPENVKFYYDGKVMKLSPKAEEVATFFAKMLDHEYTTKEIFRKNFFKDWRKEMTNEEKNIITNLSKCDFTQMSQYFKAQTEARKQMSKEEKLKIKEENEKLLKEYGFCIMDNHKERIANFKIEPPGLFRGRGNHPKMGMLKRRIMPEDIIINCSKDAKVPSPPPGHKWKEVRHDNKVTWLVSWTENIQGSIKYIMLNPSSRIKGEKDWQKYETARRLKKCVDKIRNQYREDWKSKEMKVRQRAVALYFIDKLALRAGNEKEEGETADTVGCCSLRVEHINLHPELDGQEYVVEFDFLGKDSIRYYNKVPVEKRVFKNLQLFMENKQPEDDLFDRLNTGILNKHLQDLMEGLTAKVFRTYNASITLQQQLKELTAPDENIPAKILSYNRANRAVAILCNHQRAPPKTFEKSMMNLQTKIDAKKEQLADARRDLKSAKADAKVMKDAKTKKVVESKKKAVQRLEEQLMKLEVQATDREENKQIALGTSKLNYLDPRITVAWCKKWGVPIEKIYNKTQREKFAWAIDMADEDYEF
Briefly: Inhibition of TOP1 (unknown origin) assessed as decrease in relaxation of supercoiled DNA using supercoiled plasmid DNA at 100 uM relative to camptothecin. Put shortly:
(§2)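 Top1-mediated relaxation of supercoiled DNA was tested with compounds at 500 μM and 100 μM. Camptothecin served as the positive control.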

Assay [4] deals with HCT-116. Briefly: Induction of apoptosis in human HCT116 cells assessed as increase in bax protein expression at 0.03 to 1.5 uM after 24 hrs by Western blot analysis. Conditions: dose 0.03-1.5 µM. The format is functional, cell-based. Put shortly:
(§3)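 HCT116 cells were exposed to various concentrations for 24 h. Lysates were then probed by western blot for caspase-9, caspase-3, Bcl-2, Bax and cytochrome C.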

For assay [5], the system named is HCT-116. Nature of the assay: Induction of apoptosis in human HCT116 cells assessed as increase in caspase-3 expression after 24 hrs by Western blot analysis. The assay is classed as functional, cell-based. Conditions: dose 0.03-1.5 µM. Put shortly: as §3
Assay [6] relates to Mus musculus. Briefly: Toxicity in nude mouse xenografted with human HCT116 cells assessed as body weight loss at 50 mg/kg/day, ip administered bid for 21 days. Conditions: Epithelial cell, time 21.0 day. The format is functional, organism-based. Put shortly:
(§4)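 HCT116 cells were inoculated into nude mice to form xenografts. Dosing was intraperitoneal at 50 mg/kg/day for 21 consecutive days. Evodiamine was given at the same dosage as the comparator. Tumor growth and body weight after implantation were tracked, and data are reported as mean ± SEM.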

Assay [7] has as its system HCT-116. Briefly: Induction of apoptosis in human HCT116 cells assessed as increase in caspase-9 expression after 24 hrs by Western blot analysis. The assay is classed as functional, cell-based. To be noted: dose 0.03-1.5 µM. Put shortly: as §3
Assay [8] deals with T1, DNA topoisomerase 1 (Homo sapiens). Briefly: Inhibition of TOP1 (unknown origin) assessed as decrease in relaxation of supercoiled DNA using supercoiled plasmid DNA at 500 uM relative to camptothecin. Put shortly:
as §2

Assay [9] addresses DNA topoisomerase 2-alpha (Homo sapiens) (UniProt P11388). Briefly: Inhibition of TOP2 (unknown origin) assessed as fractured DNA fragments using supercoiled plasmid DNA at 100 uM relative to etoposide. Put shortly: as §1
Assay [10] relates to HCT-116. Briefly: Induction of apoptosis in human HCT116 cells assessed as decrease in Bcl-2 protein expression at 0.03 to 1.5 uM after 24 hrs by Western blot analysis. The assay is classed as functional, cell-based. To be noted: dose 0.03-1.5 µM. Put shortly:
as §3

For assay [11], the system named is HCT-116. Nature of the assay: Antitumor activity against human HCT116 cells xenografted in nude mice assessed as tumor growth inhibition at 50 mg/kg/day, ip administered bid for 21 days relative to control. Conditions: time 21.0 day. The format is functional, organism-based. Put shortly:
as §4

Assay [12] relates to HCT-116. Briefly: Induction of apoptosis in human HCT116 cells assessed as increase in cytochrome c expression after 24 hrs by Western blot analysis. The assay is classed as functional, cell-based. Conditions: dose 0.03-1.5 µM. Put shortly:
as §3

The subject of assay [13] is HCT-116. Briefly: Induction of cell cycle arrest in human HCT-116 cells assessed as accumulation at G2/M phase at 0.15 uM after 48 hrs by propidium iodide staining based flow cytometric analysis (reference value: 25.01%). The format is functional.
The test system of assay [14] is HCT-116. Nature of the assay: Induction of cell cycle arrest in human HCT-116 cells assessed as accumulation at G2/M phase at 0.03 uM after 24 hrs by propidium iodide staining based flow cytometric analysis (reference value: 27.78%). The format is functional.
Assay [15] deals with HCT-116. Nature of the assay: Induction of apoptosis in human HCT116 cells at 0.15 uM after 48 hrs by annexin V-FITC/propidium iodide staining based flow cytometry (RVB = 6.77%). The assay is classed as functional. Put shortly: (§5)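 HCT116 cells were treated at 0.03, 0.15, 0.75 or 1.5 μM for 48 h. They were then stained with Annexin V/PI and analysed by flow cytometry, and apoptotic cells were reported as a percentage. An untreated control was run alongside.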

The test system of assay [16] is HCT-116. Nature of the assay: Induction of apoptosis in human HCT116 cells at 0.03 uM after 48 hrs by annexin V-FITC/propidium iodide staining based flow cytometry (RVB = 6.77%). The format is functional. Put shortly: as §5
Assay [17] has as its system HCT-116. Briefly: Induction of cell cycle arrest in human HCT-116 cells assessed as accumulation at S phase at 0.15 uM after 48 hrs by propidium iodide staining based flow cytometric analysis (reference value: 40.6%). The format is functional.
Assay [18] can be described thus: Antiproliferative activity against human HCT116 cells assessed as growth inhibition by CCK8 assay. The format is functional, cell-based, Epithelial cell. To be noted: epithelial cell.
Assay [19] deals with HCT-116. Briefly: Induction of cell cycle arrest in human HCT-116 cells assessed as accumulation at G1 phase at 0.75 uM after 24 hrs by propidium iodide staining based flow cytometric analysis (reference value: 33.16%). The format is functional.
In assay [20] the test system is HCT-116. Nature of the assay: Induction of cell cycle arrest in human HCT-116 cells assessed as accumulation at G2/M phase at 0.03 uM after 48 hrs by propidium iodide staining based flow cytometric analysis (reference value: 25.01%). The assay is classed as functional.
Assay [21] has as its system HCT-116. Nature of the assay: Induction of cell cycle arrest in human HCT-116 cells assessed as accumulation at G1 phase at 0.75 uM after 48 hrs by propidium iodide staining based flow cytometric analysis (reference value: 34.38%). The format is functional.
In assay [22] the test system is HCT-116. Nature of the assay: Induction of cell cycle arrest in human HCT-116 cells assessed as accumulation at S phase at 0.15 uM after 24 hrs by propidium iodide staining based flow cytometric analysis (reference value: 39.06%). The format is functional.
Assay [23] concerns HCT-116. Briefly: Induction of apoptosis in human HCT116 cells at 0.75 uM after 48 hrs by annexin V-FITC/propidium iodide staining based flow cytometry (RVB = 6.77%). The format is functional. Put shortly:
as §5

The test system of assay [24] is HCT-116. Nature of the assay: Induction of apoptosis in human HCT116 cells at 1.5 uM after 48 hrs by annexin V-FITC/propidium iodide staining based flow cytometry (RVB = 6.77%). The assay is classed as functional. Put shortly:
as §5

Assay [25] relates to HCT-116. Briefly: Induction of cell cycle arrest in human HCT-116 cells assessed as accumulation at G1 phase at 0.15 uM after 48 hrs by propidium iodide staining based flow cytometric analysis (reference value: 34.38%). The assay is classed as functional.
In assay [26] the test system is HCT-116. Briefly: Induction of cell cycle arrest in human HCT-116 cells assessed as accumulation at G2/M phase at 0.15 uM after 24 hrs by propidium iodide staining based flow cytometric analysis (reference value: 27.78%). The assay is classed as functional.
The subject of assay [27] is HCT-116. Nature of the assay: Induction of cell cycle arrest in human HCT-116 cells assessed as accumulation at S phase at 0.75 uM after 24 hrs by propidium iodide staining based flow cytometric analysis (reference value: 39.06%). The format is functional.
Assay [28] deals with HCT-116. Nature of the assay: Induction of cell cycle arrest in human HCT-116 cells assessed as accumulation at G2/M phase at 0.75 uM after 48 hrs by propidium iodide staining based flow cytometric analysis (reference value: 25.01%). The format is functional.
Assay [29] can be described thus: Antiproliferative activity against human MDA-MB-231 cells assessed as growth inhibition by CCK8 assay. To be noted: epithelial cell. The format is functional, cell-based, Epithelial cell.
The subject of assay [30] is HCT-116. Briefly: Induction of cell cycle arrest in human HCT-116 cells assessed as accumulation at G2/M phase at 0.75 uM after 24 hrs by propidium iodide staining based flow cytometric analysis (reference value: 27.78%). The assay is classed as functional.
Assay [31] relates to HCT-116. Nature of the assay: Induction of cell cycle arrest in human HCT-116 cells assessed as accumulation at S phase at 0.03 uM after 24 hrs by propidium iodide staining based flow cytometric analysis (reference value: 39.06%). The assay is classed as functional.
The subject of assay [32] is HCT-116. Briefly: Induction of cell cycle arrest in human HCT-116 cells assessed as accumulation at S phase at 0.75 uM after 48 hrs by propidium iodide staining based flow cytometric analysis (reference value: 40.6%). The format is functional.
In assay [33] the test system is HCT-116. Briefly: Induction of cell cycle arrest in human HCT-116 cells assessed as accumulation at G1 phase at 0.15 uM after 24 hrs by propidium iodide staining based flow cytometric analysis (reference value: 33.16%). The assay is classed as functional.
Assay [34] deals with HCT-116. Nature of the assay: Induction of cell cycle arrest in human HCT-116 cells assessed as accumulation at S phase at 0.03 uM after 48 hrs by propidium iodide staining based flow cytometric analysis (reference value: 40.6%). The assay is classed as functional.
The subject of assay [35] is HCT-116. Nature of the assay: Induction of cell cycle arrest in human HCT-116 cells assessed as accumulation at G1 phase at 0.03 uM after 24 hrs by propidium iodide staining based flow cytometric analysis (reference value: 33.16%). The assay is classed as functional.
Assay [36] relates to HCT-116. Briefly: Induction of cell cycle arrest in human HCT-116 cells assessed as accumulation at G1 phase at 0.03 uM after 48 hrs by propidium iodide staining based flow cytometric analysis (reference value: 34.38%). The format is functional.
Assay [37] in a line: Antiproliferative activity against human A549 cells assessed as growth inhibition by CCK8 assay. Conditions: epithelial cell. The format is functional, cell-based, Epithelial cell.

Sequence of DNA topoisomerase 2-alpha (Homo sapiens) (P11388 whole entry, the tested form may be a part): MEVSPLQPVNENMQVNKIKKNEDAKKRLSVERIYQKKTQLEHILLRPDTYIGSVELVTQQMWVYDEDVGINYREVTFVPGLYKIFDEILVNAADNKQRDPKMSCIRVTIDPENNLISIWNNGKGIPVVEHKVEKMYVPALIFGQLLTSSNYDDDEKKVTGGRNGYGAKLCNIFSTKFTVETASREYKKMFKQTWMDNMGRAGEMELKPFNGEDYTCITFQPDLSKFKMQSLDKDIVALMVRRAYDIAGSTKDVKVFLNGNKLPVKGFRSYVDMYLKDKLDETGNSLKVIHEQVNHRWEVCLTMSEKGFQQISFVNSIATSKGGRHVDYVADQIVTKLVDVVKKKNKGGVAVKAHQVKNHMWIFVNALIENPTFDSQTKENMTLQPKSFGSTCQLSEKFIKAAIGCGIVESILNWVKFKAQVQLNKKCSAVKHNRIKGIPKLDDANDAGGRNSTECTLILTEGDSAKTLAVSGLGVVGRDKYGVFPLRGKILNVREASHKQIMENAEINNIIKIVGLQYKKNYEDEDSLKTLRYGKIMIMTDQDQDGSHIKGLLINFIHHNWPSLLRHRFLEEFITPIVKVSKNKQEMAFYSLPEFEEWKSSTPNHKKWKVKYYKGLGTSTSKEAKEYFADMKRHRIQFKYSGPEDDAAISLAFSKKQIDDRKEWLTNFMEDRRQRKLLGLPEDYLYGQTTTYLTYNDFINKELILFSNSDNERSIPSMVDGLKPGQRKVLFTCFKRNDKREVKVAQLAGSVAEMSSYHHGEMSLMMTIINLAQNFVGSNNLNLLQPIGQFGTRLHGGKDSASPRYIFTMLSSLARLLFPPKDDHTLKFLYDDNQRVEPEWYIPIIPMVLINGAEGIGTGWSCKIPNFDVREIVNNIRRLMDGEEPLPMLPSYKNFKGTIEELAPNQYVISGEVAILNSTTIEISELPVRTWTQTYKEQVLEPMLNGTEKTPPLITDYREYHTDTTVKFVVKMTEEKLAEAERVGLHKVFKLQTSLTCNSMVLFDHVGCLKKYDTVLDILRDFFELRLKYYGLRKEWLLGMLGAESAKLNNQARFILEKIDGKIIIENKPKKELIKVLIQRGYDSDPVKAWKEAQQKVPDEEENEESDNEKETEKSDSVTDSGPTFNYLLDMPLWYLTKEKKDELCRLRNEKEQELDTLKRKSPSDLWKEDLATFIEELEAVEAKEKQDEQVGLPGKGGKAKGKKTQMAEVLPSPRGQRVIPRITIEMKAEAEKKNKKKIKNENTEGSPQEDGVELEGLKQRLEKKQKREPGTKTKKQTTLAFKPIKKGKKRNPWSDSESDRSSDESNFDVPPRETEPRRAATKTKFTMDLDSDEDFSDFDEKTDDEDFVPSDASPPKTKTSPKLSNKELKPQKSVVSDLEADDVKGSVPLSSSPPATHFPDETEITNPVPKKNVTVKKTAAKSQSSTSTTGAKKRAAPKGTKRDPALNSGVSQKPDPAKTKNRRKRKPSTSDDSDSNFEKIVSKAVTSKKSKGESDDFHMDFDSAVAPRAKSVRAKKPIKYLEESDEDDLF

Consider `COc1ccc2[nH]c3c(c2c1)CCN(C(=O)CCc1ccccc1)C3c1ccc(Cl)c(Cl)c1` (stereo in doubt; 45) [listing 1 of 2 here], for which the inhibition entry in [1], in [2], in assay [3], in [8] and in [9] was “Active” in each case. Besides, the outcome in [4], in assay [5], in [6], in assay [7], in [10] and in assay [11] was Active. The Activity result in assay [12] was “Dose-Dependent Effect”.
With `COc1ccc2[nH]c3c(c2c1)CCN(C(=O)CCc1ccccc1)C3c1ccc(Cl)c(Cl)c1` (stereo in doubt; 45) [listing 2 of 2 here], the Activity worked out at 93.03% in [13]; 32.12% in assay [14]; 13.46% in [15]; 10.11% in [16]; 4.78% in assay [17]; 1.2% in assay [19]. Also, the Activity in [20] amounted to 67.92%; in [21] it was 2.06%; in assay [22], 19.86%; in assay [23], 25.43%; in assay [24] it was 30.98%; in assay [25], 2.19%. Further, the Activity in [26] is on record as 78.12%; in assay [27] it was 10.43%; in assay [28] it was 93.15%; in [30] it was 88.37%; in assay [31], 35.43%; in assay [32], 4.79%. Moreover, the Activity is 2.02% in assay [33], 20.81% in [34], 32.45% in [35] and 11.27% in [36]. Further, the IC50 in assay [18] turned out to be 160 nM; in [29], 160 nM; in [37], 760 nM.
